Laboratory results from PubChem BioAssay.
A number with no mark means an inactive call. Calls of active or inactive are those of the source.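 How the source made its calls: active means fluorescence slope after compound addition differing from the mean of all tested samples at 99.7% confidence, mostly higher but some lower; inactive means the rest.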

The compounds below were run against Muscarinic acetylcholine receptor M4 (Homo sapiens) (UniProt P08173) (assay: compounds altering M4/GIRK thallium flux, either direction, primary screen, M4 allosteric agonist project, cell-based, HEK293 M4/GIRK, BTC-AM (AID 625;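 further: thallium influx through GIRK channels coupled to M4 in HEK293 cells with BTC-AM dye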)). Details: at 10 µM, actives lie on both sides.
How it was run: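 Material: M4/GIRK1/GIRK2 stable HEK293 cell line. Medium: pH 7.3 thallium assay buffer. Dosing: single compound concentration, 10 µM final. Schedule: 1 h dye loading, 2 min kinetic read. Measured by: kinetic fluorescence with BTC-AM dye. Read-out: post-addition slope, 15–24 s, of baseline-normalized fluorescence. Benchmarks: carbachol and DMSO controls.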

Sequence of Muscarinic acetylcholine receptor M4 (Homo sapiens) (P08173 whole entry, looked up): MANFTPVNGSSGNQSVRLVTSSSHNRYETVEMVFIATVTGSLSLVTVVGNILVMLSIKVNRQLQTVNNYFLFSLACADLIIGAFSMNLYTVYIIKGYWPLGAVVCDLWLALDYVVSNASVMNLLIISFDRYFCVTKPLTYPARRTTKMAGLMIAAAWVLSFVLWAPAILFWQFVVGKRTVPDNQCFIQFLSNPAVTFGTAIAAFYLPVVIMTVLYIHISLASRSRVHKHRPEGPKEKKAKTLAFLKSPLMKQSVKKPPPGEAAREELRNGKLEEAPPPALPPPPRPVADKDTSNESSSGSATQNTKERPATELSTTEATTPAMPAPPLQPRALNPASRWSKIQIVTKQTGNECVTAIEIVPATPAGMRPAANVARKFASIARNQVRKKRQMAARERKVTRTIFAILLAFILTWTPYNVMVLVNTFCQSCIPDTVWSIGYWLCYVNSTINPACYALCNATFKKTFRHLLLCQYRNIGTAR

| SMILES | fluorescence slope |
| --- | --- |
| CC1=C(C(N)=O)C(c2ccc(Cl)cc2Cl)n2ncnc2N1 (stereo not given) | 0.00707 |
| Cc1cc2c(s1)c1cnn(CC(=O)NCCc3ccccc3)c(=O)c1n2C | 0.00662 |
| CCc1c(C)nc(N2CCN(Cc3ccccc3)CC2)[nH]c1=O | 0.00476 |
| O=C1C2CCCN2C(c2ccc(Cl)cc2)N1c1nccs1 (stereo not given) | 0.00531 |
| CCCCN(CC)S(=O)(=O)N1CCC(C(=O)NCc2ccc(F)cc2)CC1 | 0.00507 |
| O=c1c2nnn(Cc3ccccc3)c2ncn1-c1ccccc1 | 0.00572 |
| CNC(=O)CN(c1cc(C)ccc1OC)S(=O)(=O)c1ccc(C)cc1 | 0.00434 |
| CCCCC(CC)C(=O)Nc1ccc(Cl)cn1 (stereo not given) | 0.00769 |
| CCOC(=O)N1CCN(S(=O)(=O)c2ccc(Br)s2)CC1 | 0.00427 |
| CC(=O)Nc1ccc(S(=O)(=O)n2cnc(C)c2)cc1 | 0.0072 |
| Cc1ccc(S(=O)(=O)NCCCNC(=O)N2CCOCC2)cc1 | 0.00502 |
| CC(=O)N(c1ccc(N(C(C)=O)S(=O)(=O)c2cccs2)cc1)S(=O)(=O)c1cccs1 | 0.00408 |
| CCCCNC(=O)c1c(C)cc(=O)oc1C | 0.0056 |
| COC(=O)c1ccc(CSc2nc3ccccc3c(=O)n2Cc2ccco2)o1 | 0.00748 |
| N#CCCCN1C(=O)C(O)(CC(=O)c2ccc3c(c2)OCCO3)c2ccccc21 (stereo not given) | 0.0053 |
| CN(C)CC(=O)N1c2ccccc2CCc2ccc(NC(=O)c3ccc(N)cc3)cc21 | 0.00297 |
| CC1=C(C#N)C(=O)NC(C)(C)C1 | 0.00867 |
| O=C(NCCO)c1scc2c1OCCO2 | 0.00603 |
| O=C(Cn1ccc2ccccc2c1=O)NCCC(=O)NC1CCN(Cc2ccccc2)CC1 | 0.00456 |
| CCOc1cc2[nH]c(=O)n(CCCCC(=O)N3CCCCCC3)c(=O)c2cc1OCC | 0.00663 |

| SMILES | fluorescence slope |
| --- | --- |
| COc1nc(OC)nc(N2CCC(C(=O)NC3CCCCCC3)CC2)n1 | 0.00646 |
| Cc1ccccc1CN1CCNC1=O | 0.00621 |
| CCC1(CC)C(=O)C(C)(C)C(=O)OC1c1cccs1 (stereo not given) | 0.00495 |
| O=C(NCc1ccccc1)N1CCn2c(nc3ccccc32)C1 | 0.00568 |
| CC1CCN(C(=O)CSc2nnc(-c3cccnc3)n2C2CCCCC2)CC1 | 0.00469 |
| CCCCNC(=O)Nc1ccnn1C1CCCCC1 | 0.0186 (active) |
| COc1ccc(OC)c(C2=NOC(C(=O)NCCN3CCOCC3)C2)c1 (stereo not given) | 0.00547 |
| CCCc1n[nH]c2c1/C(=N/O)CC(c1ccccc1)C2 (stereo not given) | 0.0053 |
| CCOC(=O)C1CCN(C(=O)c2ccc(OC)cc2OC)CC1 | 0.00429 |
| CN(CCCC(=O)Nc1ccncc1)S(=O)(=O)c1ccc(Cl)cc1 | 0.00791 |
| CCSc1ncc(C#N)c(=O)[nH]1 | 0.00385 |
| CCOc1ccccc1N1C(=O)CC(Sc2ncccc2C(=O)O)C1=O (stereo not given) | 0.00417 |
| COc1ccc(Cn2c(C)nc3c(c2=O)c2nc4ccccc4nc2n3Cc2ccco2)cc1 | 0.00431 |
| CCn1c2ccccc2c2cc(NC(=O)Cc3ccc(S(=O)(=O)N4CCOCC4)s3)ccc21 | 0.00333 |
| C/C(Cl)=C\Cn1c(NCCc2ccccc2)nc2c1c(=O)n(C)c(=O)n2C | 0.00523 |
| Cc1ccc2cc(CN(CC(C)C)C(=O)C3CCCO3)c(=O)[nH]c2c1 (stereo not given) | 0.00521 |
| COC(=O)C1(C(=O)OC)Sc2ccccc2C1=O | 0.0074 |
| CCn1c(CC(=O)Nc2cccc(OC)c2)nnc1SCC(=O)Nc1nccs1 | 0.00415 |
| O=C(O)CCc1ccc(-c2cccs2)n1NC(=O)c1ccco1 | 0.00473 |
| c1nc(NCC2CCCO2)c2[nH]cnc2n1 (stereo not given) | 0.00434 |
